These results are taken from ChEMBL document CHEMBL4376878, “Potent Thiophene Antagonists of Human Complement C3a Receptor with Anti-Inflammatory Activity” (J Med Chem, 2020).

Active and inactive are the calls of the source. No cut-off for these calls is given here. Residues, ends and D or L forms follow the SMILES beside them. Some results are limits rather than exact numbers.

Data set [1] in a line: Stability of the compound in rat plasma at 1 mM measured after 10 mins by LC-MS analysis. Type of data set: ADME, cell-free. The conditions noted are these: 1000 µM.
The target of data set [2] is T1, C3a anaphylatoxin chemotactic receptor (Homo sapiens, UniProt Q16581).
T1 sequence (Q16581 whole entry): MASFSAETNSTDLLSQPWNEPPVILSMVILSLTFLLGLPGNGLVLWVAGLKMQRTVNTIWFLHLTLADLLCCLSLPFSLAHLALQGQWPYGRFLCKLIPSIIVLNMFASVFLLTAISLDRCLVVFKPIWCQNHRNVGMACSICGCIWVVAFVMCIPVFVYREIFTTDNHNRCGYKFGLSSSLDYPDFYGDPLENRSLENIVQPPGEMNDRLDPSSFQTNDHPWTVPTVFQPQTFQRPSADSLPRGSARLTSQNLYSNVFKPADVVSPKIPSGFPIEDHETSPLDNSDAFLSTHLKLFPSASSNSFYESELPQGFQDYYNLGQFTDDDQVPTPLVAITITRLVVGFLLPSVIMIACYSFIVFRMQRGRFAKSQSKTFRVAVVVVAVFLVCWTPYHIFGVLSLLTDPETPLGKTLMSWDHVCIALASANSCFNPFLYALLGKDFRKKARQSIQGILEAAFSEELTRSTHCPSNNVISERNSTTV
As to the kind of experiment: Agonist activity at C3a receptor in human MDM cells assessed as induction of intracellular calcium release measured at 1 sec interval for => 200 secs by Fluo-3 AM dye-based FLIPR assay. The data set is classed as cell-based. The procedure, abridged: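 HMDMs were differentiated from CD14⁺ monocytes with M-CSF (100 ng/mL) for 7 days and seeded overnight at 5 × 10⁴ cells/well. Cells were loaded with 4 μM Fluo-3 AM for 1 h at 37 °C, then placed in HBSS with 2.5 mM probenecid and 20 mM HEPES, pH 7.4. Agonist was added on FLIPR and read at ex 495/em 520 nm. EC50 is relative to the maximum from 1 μM C3a; n ≥ 3.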
(In general: Calcium flux is commonly read through the fluorescence of an indicator in the cells.)

Data set [3] concerns the target T1, C3a anaphylatoxin chemotactic receptor. As to the kind of experiment: Antagonist activity at C3a receptor in human MDM cells assessed as inhibition of C3a-induced intracellular calcium release preincubated for 30 mins followed by C3a addition and measured at 1 sec interval for => 200 secs by Fluo-3 AM dye-based FLIPR assay. Type of data set: functional, cell-based. In outline:
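Macrophages were derived from CD14⁺ monocytes (M-CSF, 7 days) and dye-loaded with 4 μM Fluo-3 AM for 1 h at 37 °C in HBSS/probenecid/HEPES, pH 7.4. Antagonist was preincubated for 30 min at 37 °C before addition of synthetic full-length human C3a (100 nM). FLIPR fluorescence was read at ex 495/em 520 nm. Percent response was plotted against log concentration; n ≥ 3.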

Data set [4] deals with T2, C3a anaphylatoxin chemotactic receptor (Homo sapiens) (UniProt Q16581).
T2 sequence (whole entry): T1 sequence (Q16581 whole entry)
As to the kind of experiment: (§1) Antagonist at C3a receptor in human LAD2 cells assessed as inhibition of C3a-induced beta-hexosaminidase release preincubated for 30 mins followed by C3a addition. Type of data set: cell-based. In outline: (§2)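 LAD2 mast cells grown with SCF, 1 × 10⁴ cells/well seeded overnight and presensitized overnight with IgE (100 ng/mL). Compounds preincubated 30 min at 37 °C in 0.1 M HEPES pH 7.4, then C3a added and β-hexosaminidase release measured. IC50 is concentration inhibiting 50% of release induced by 100 nM C3a; n ≥ 3.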

For data set [5], the target named is T1, C3a anaphylatoxin chemotactic receptor. The description is as §1. Type of data set: cell-based. In outline: as §2
Data set [6] deals with Rattus norvegicus. As to the kind of experiment: Antiinflammatory activity in Wistar rat model of BR103-induced paw edema assessed as reduction in hind paw swelling at <30 mg/kg, po administered via gavage pretreated for 2 hrs followed by BR103 challenge and measured after 0.5 to 2 hrs by digital caliper method. The data set is classed as functional, organism-based.

As to `CC(C)C[C@H](NC(=O)OC(C)(C)C)C(=O)N[C@@H](C)C(=O)N[C@@H](CCCNC(=N)N)C(=O)O` (HELM PEPTIDE1{[CC(C)(C)OC(=O)[*:2]].L.A.R}$$$$V2.0), the Stability result in data set [1] is on record as “Unstable”.
Consider `N=C(N)NCCC[C@H](NC(=O)COCC(c1ccccc1)c1ccccc1)C(=O)O`, for which the EC50 in data set [2] (read-out: EC50) and in data set [2] (read-out: pEC50 (converted)) was greater than 100 µM throughout. In addition, the IC50 in data set [3] (read-out: IC50) is 1.3 to 3.8 µM; in data set [3] (read-out: pIC50 (converted)) it was 3.98 µM; in data set [5], 0.54 µM. For the same compound, the inhibition result in data set [4] was “Dose-dependent effect”. The outcome in data set [6] was inactive.
